Screening data (PubChem)
An excerpt weighted towards active compounds, which were near 2.3% of everything screened.
SIAE primary = human SIAE inhibition, primary screen; Q9HAT2; SIAE FP-Rh probe binding, fluorescence polarization; inhibition, % at 9.66 µM; hit rate 0.69% among 370,000; AID 1053197;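 active = inhibition above a cutoff: mean of compounds within the control limits plus 3 SD of those, cut at about 17% in these data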;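 note: 0% = plate median of compound wells and 100% = probe without SIAE protein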
TCR CD3 inh = inhibitors of human TCR-CD3 interaction | TAMRA-labeled TCR probe fluorescence, biochemical | inhibition, % at 9.4 µM | hit rate 0.37% among 360,000; in the data active = inhibition above about 19%;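 note: recombinant mutant TCR 2C K166C tagged with TAMRA read by polarization; 0% = receptor in buffer alone and 100% = receptor with positive control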
ABHD4 inh = ABHD4 (mouse) inhibition, primary FP screen; AID 720543; inhibition, % at 8.92 µM; hit rate 0.54% among 370,000; purified mABHD4, FP-Rh probe fluorescence polarization;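 active = inhibition exceeding the mean over every tested compound plus 3 SD, cut at about 30% in these data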;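 note: 0% = plate median of compound wells and 100% = S159A mutant with DMSO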
Target sequence (Q8VD66 whole entry, looked up): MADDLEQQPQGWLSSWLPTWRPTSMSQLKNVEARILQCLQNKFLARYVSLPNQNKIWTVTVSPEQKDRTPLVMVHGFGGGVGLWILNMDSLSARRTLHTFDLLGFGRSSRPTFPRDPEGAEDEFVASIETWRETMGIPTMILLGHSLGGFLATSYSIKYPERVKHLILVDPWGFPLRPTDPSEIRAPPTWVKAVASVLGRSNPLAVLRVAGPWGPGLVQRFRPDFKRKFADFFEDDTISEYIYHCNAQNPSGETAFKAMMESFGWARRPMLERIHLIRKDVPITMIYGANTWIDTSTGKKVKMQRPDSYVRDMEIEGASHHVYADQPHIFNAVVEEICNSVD
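Material: mouse ABHD4 enzyme, wild type; Benchmarks: S159A mutant high control, sample median low control; Buffer or medium: HEPES pH 7.0, NaCl, Pluronic buffer; Signal: fluorescence polarization; Read-out: percent inhibition of probe binding, normalized to plate controls; Timing: pre-incubation 45 min, probe exposure 60 min, at 25 °C; Dosing: 8.92 µM, single dose.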
pPAFAH inh = inhibitors of human plasma PAF acetylhydrolase (pPAFAH); inhibition, % at 3.39 µM; recombinant pPAFAH, FP-rhodamine probe fluorescence polarization; hit rate 1.5% among 330,000;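 active = inhibition above the mean inhibition across the screen plus 3 SD, cut at about 25% in these data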;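 note: inhibitors block binding of the rhodamine activity-based probe so polarization drops; 0% = enzyme with DMSO and 100% = wells lacking pPAFAH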
HTRA1 inhibitor = HTRA1 (human) protease inhibition; Q92743; recombinant HTRA1, FP-rhodamine activity-based probe, fluorescence polarization; inhibition, % at 5.96 µM; hit rate 0.5% among 340,000; in the data active = inhibition above about 36%;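 note: 0% = enzyme with DMSO and 100% = wells lacking enzyme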
SIAE confirm = confirmation of human SIAE inhibitors | hit rate 13% among 2,300 | AID 1117263 | shares compounds with SIAE primary | SIAE FP-Rh activity-based probe, fluorescence polarization | inhibition, % at 9.66 µM;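 active = mean inhibition of the replicates above the hit cutoff set in the primary screen, cut at about 17% in these data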;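 note: 0% = SIAE with DMSO and probe and 100% = probe without SIAE; inhibitors lower polarization as more probe stays unbound to SIAE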
Starred values were filed as active, the others as inactive; · = no result shown.

SMILES	SIAE primary	TCR CD3 inh	ABHD4 inh	pPAFAH inh	HTRA1 inhibitor	SIAE confirm
CC1Cc2nc(SCC(=O)NCC3CCCO3)n(C)c(=O)c2S1 (stereo not drawn)	20*	-2	9	3	4	-1
CC(C)CN1C(=O)C[C@]2(C(=O)N(C)c3ccc(NC(=O)C(C)(C)C)cc32)C1c1ccccc1 (stereo partly drawn)	4	·	3	·	·	·
COc1ccc(CN2CN3Cc4ccccc4C3CS2(=O)=O)cc1 (stereo not drawn)	2	·	-1	·	·	·
COc1ccc(NC(=O)CC2SC(=NCC3CCCO3)NC2=O)cc1 (stereo not drawn)	17*	1	1	-3	0	-3
O=C(c1cccc(NS(=O)(=O)c2ccccc2)c1)N1CCCC1	5	-5	3	4	6	·
O=C(N/N=C\c1cc(Br)ccc1O)c1ccc(S(=O)(=O)N2CCCCC2)cc1	32*	15	7	19	26	39*
CC(=O)NC(=S)Nc1ccc(NC(=S)NC(=O)/C=C/c2ccco2)cc1	31*	0	-7	-3	0	-28
O=C1OC(c2ccccc2)=NC12CC2c1ccc(Cl)cc1 (stereo not drawn)	23*	-2	-1	-7	8	70*
O=C1CCCC(O)=C1N=Nc1c(Cl)cc(Cl)cc1Cl	21*	6	24	14	16	5
CCN1C(=O)c2cccc3c(S(=O)(=O)Nc4ccncc4)ccc1c23	·	·	·	4	4	·
O=C1CCCC(O)=C1N=Nc1cccc(C(=O)O)c1	21*	0	21	12	29	5
C#CCCCN([C@@H](CC(C)C)C(=O)OC)S(=O)(=O)c1ccccc1Br	2	·	-4	·	·	·
CCn1c(=O)n(CC)c2cc(N3CCCC3)c(NC(=O)c3ccc(F)cc3)cc21	18*	1	9	-6	2	3
Cc1cc(-c2cc(NC(=O)Cc3c(C)[nH]c4ccccc34)ccc2N(C)c2cccnc2)ccc1F	7	-3	27	·	·	·
CC(=O)Oc1ccc2c(c1)O/C(=C\c1ccncc1)C2=O	·	·	·	3	4	·
CCCCNC(=O)C[C@@H]1C[C@@]2(C(=O)OC)CCCCC=C2N(Cc2ccccc2)C1=O	22*	3	0	·	·	0
CCO/C=C/C(O)(CNC(=O)c1ccc(C(C)(C)C)cc1)C(F)(F)F (stereo not drawn)	60*	-5	-12	1	-5	-1
O=C(N/N=C/c1c(O)ccc2ccccc12)Nc1ccccc1	52*	4	29	27*	·	49*
O=C(O)c1cccc([N+](=O)[O-])c1C(=O)Nc1ccc2ccccc2c1	21*	-1	2	3	2	7
CC(COc1cccc(OC(F)(F)F)c1)CN1CCC(C(O)(c2ccccc2)c2ccccc2)CC1 (stereo not drawn)	-3	·	12	·	·	·
N=c1n(CCN2CCCCC2)c2ccccc2n1CC(O)c1cccc(Br)c1 (stereo not drawn)	33*	0	4	5	-2	4
O=c1[nH]c(=S)[nH]c2nc(-c3ccccc3)cnc12	3	0	9	-2	2	·
COCCNc1nc(-c2ccc(OC)cc2)c(-c2ccc(OC)cc2)s1	19*	-9	5	10	16	7
Cc1c(N/N=C(\C#N)C(=O)c2ccc(Cl)cc2)c(=O)n(-c2ccccc2)n1C	18*	-4	8	4	1	4
CCCCn1c(N)c(N(CC)C(=O)CSc2nnnn2-c2cc(C)ccc2C)c(=O)[nH]c1=O	2	2	-3	2	2	·
SMILES	SIAE primary	TCR CD3 inh	ABHD4 inh	pPAFAH inh	HTRA1 inhibitor	SIAE confirm
c1ccc2c(c1)CCN(C1=Nc3cccc4cccc1c34)C2	30*	6	9	·	17	1
CCc1c(-c2ccccc2OC)ncn1Cc1cccc(-c2ccccc2)c1	0	-4	7	·	·	·
O=C(NN=Cc1ccc(N2CCOCC2)s1)c1ccc([N+](=O)[O-])cc1	24*	2	13	7	25	1
C/C(=N\NC(=S)Nc1cccc(C)c1)c1cc2ccccc2o1	19*	1	3	3	-8	6
CC(C)NC(=O)C1(C)CN(S(C)(=O)=O)CC(=O)N1CCCn1ccnc1 (stereo not drawn)	3	0	6	·	·	·
O=[N+]([O-])c1cc(C(F)(F)F)ccc1NCCc1c[nH]c2ccc(O)cc12	17*	-1	-8	23	12	2
O=C(COC(=O)/C=C/c1cccs1)Nc1nc(-c2cccc(Br)c2)cs1	30*	-1	9	0	-5	16
CC(C)OC(=O)c1cc2c(ccn2C)n1CC(=O)N(Cc1ccccc1)c1ccccc1	19*	4	10	-3	-17	15
Cn1c(NCCc2ccccc2)cc(=O)n(C)c1=O	4	-9	0	1	0	·
Cc1ccc(CN2CCCCC(NC(=O)c3c(F)cccc3F)C2=O)cc1 (stereo not drawn)	8	·	1	·	·	·
Nc1nc2c(ncn2[C@@H]2O[C@H](C(=O)NC3CCCCC3)[C@@H](O)[C@H]2O)c(=O)[nH]1	49*	-3	-2	·	·	43*
CCCN(CCC)C(=O)c1c(NC(=O)CC)sc2c1CCCCC2	22*	6	6	1	6	-5
CCOC(=O)c1c(C)[nH]c(C2=NNC(=Nc3ccc(OCC)cc3)SC2)c1C	28*	-2	11	9	25	1
Cc1ccc2nc(N/N=C\c3ccc([N+](=O)[O-])o3)nc(-c3ccccc3)c2c1	3	2	-5	12	-6	·
CC(C(=O)NCc1cccs1)n1cccc1 (stereo not drawn)	20*	2	-3	-2	3	2
CC(=O)Nc1ccc(-c2ccnc3c2CC(C)(C(=O)Nc2cccc(Oc4ccccc4)c2)O3)cc1 (stereo not drawn)	-67	0	-60	·	·	·
O=[N+]([O-])c1ccccc1-c1ccc(/C=N/n2cnnc2)o1	-1	5	5	10	8	·
CCCCNC(=O)Nc1ccccc1C(=O)Nc1ccc(OC)cc1	50*	-5	-1	5	-13	2
Cc1ccc2nc(-c3ccc(NC(=O)CSc4nnc(Cc5cccs5)n4C)cc3)sc2c1	-9	·	-13	·	·	·
NC(=O)c1ncn([C@@H]2O[C@H](C(=O)N[C@H](Cc3c[nH]c4ccccc34)C(=O)N3CCN(C(=O)N4CCCCC4)CC3)[C@@H](O)[C@H]2O)n1	17*	3	-3	·	·	8
COc1ccc(NC(=O)Cn2c(=O)oc3cc(Cl)ccc32)c(OC)c1	17*	7	-2	-1	-4	2
